{"source": "ChEMBL document CHEMBL4350961", "about": "“Discovery of Pyrrolo[3,2- d]pyrimidin-4-one Derivatives as a New Class of Potent and Cell-Active Inhibitors of P300/CBP-Associated Factor Bromodomain” (J Med Chem, 2019)", "key": {"[1]": {"molecular_target": "ATPase family AAA domain-containing protein 2 (Homo sapiens) (UniProt Q6PL18)", "assay": "Binding affinity to human partial length ATAD2A (Q981 to R1108 residues) expressed in bacterial expression system at 1 uM by BROMOscan assay", "outline": "(§1)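 BROMOscan bromodomain cross-screen run by an outside service, compound at 1 µM against 32 recombinant bromodomains. Binding given as percent of control.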"}, "[2]": {"molecular_target": "Bromodomain-containing protein 7 (Homo sapiens) (UniProt Q9NPI1)", "assay": "Binding affinity to human partial length BRD7 (L125 to R254 residues) expressed in mammalian expression system at 1 uM by BROMOscan assay", "outline": "as §1"}, "[3]": {"molecular_target": "Chromatin remodeling regulator CECR2 (Homo sapiens) (UniProt Q9BXF3)", "sequence (Q9BXF3 whole entry, looked up, the tested form may be a part)": "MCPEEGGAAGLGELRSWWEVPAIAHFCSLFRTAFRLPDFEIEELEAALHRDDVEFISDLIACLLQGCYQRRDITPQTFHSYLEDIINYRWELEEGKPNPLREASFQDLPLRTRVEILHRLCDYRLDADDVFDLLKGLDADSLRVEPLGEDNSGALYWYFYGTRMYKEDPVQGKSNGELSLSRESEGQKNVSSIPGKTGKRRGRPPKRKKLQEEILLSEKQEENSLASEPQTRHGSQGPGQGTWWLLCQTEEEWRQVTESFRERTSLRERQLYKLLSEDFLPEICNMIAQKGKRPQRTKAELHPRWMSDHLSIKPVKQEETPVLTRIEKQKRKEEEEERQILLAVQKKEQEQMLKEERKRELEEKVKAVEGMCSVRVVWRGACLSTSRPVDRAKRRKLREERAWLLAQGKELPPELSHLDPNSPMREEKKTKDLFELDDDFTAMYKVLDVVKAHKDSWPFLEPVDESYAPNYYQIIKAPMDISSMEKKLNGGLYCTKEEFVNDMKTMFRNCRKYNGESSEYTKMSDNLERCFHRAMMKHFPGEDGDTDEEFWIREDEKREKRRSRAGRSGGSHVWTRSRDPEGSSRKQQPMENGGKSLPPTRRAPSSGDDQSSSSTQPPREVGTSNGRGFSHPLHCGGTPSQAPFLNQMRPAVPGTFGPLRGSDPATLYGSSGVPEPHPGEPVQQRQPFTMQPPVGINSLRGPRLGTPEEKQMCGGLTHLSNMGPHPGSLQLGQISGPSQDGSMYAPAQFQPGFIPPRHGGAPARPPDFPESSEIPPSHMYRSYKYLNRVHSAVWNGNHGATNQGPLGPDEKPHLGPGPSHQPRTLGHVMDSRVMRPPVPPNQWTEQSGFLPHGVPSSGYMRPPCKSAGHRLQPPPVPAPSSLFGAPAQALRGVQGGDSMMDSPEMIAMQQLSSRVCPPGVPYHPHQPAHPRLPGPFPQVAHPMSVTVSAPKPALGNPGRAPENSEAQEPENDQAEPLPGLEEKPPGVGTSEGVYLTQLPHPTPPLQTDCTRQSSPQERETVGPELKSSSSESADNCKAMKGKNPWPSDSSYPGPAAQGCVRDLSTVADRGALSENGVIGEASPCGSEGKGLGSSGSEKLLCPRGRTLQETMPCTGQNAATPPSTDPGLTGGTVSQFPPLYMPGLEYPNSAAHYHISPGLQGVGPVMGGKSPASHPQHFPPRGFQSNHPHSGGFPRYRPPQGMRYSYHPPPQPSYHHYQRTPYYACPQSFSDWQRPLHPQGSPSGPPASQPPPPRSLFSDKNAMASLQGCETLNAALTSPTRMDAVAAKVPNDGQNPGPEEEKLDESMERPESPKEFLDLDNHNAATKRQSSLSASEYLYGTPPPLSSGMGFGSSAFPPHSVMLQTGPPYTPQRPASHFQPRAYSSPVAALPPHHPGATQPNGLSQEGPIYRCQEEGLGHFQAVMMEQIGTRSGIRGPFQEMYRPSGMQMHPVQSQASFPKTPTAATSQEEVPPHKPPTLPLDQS", "assay": "Binding affinity to human partial length CECR2 (P423 to D543 residues) expressed in bacterial expression system at 1 uM by BROMOscan assay", "outline": "as §1"}, "[4]": {"molecular_target": "CREB-binding protein (Homo sapiens) (UniProt Q92793)", "assay": "Binding affinity to human partial length CREBBP (R1081 to G1197 residues) expressed in bacterial expression system at 1 uM by BROMOscan assay", "outline": "as §1"}, "[5]": {"molecular_target": "SWI/SNF-related matrix-associated actin-dependent regulator of chromatin subfamily A member 4 (Homo sapiens) (UniProt P51532)", "assay": "Binding affinity to human partial length SMARCA4 (A1448 to S1575 residues) expressed in bacterial expression system at 1 uM by BROMOscan assay", "outline": "as §1"}, "[6]": {"system": "RAF proto-oncogene serine/threonine-protein kinase (Homo sapiens), P04049 [Y340D,Y341D]", "assay": "Inhibition of recombinant human c-RAF Y340D/Y341D mutant (360 to end residues) at 10 uM using inactive MEK1 as substrate measured after 40 mins in presence of [gamma33P]ATP by scintillation counting method"}, "[7]": {"molecular_target": "Ephrin type-A receptor 2 (Homo sapiens) (UniProt P29317)", "assay": "Inhibition of recombinant human EphA2 (596 to 900 residues) at 10 uM using poly(Glu, Tyr) 4:1 as substrate measured after 40 mins in presence of [gamma33P]ATP by scintillation counting method"}, "[8]": {"molecular_target": "Receptor tyrosine-protein kinase erbB-4 (Homo sapiens) (UniProt Q15303)", "assay": "Inhibition of recombinant human ErbB4 (706 to 991 residues) at 10 uM using poly (Glu, Tyr) 4:1 as substrate measured after 40 mins in presence of [gamma33P]ATP by scintillation counting method"}, "[9]": {"system": "Fibroblast growth factor receptor 1 (Homo sapiens), P11362 [V561M]", "assay": "Inhibition of recombinant human FGFR1 V561M mutant (456 to 765 residues) at 10 uM using GGEEEEYFELVKKKK as substrate measured after 40 mins in presence of [gamma33P]ATP by scintillation counting method"}, "[10]": {"system": "Macrophage colony-stimulating factor 1 receptor (Homo sapiens), P07333 [Y969C]", "sequence (P07333 whole entry Y969C)": "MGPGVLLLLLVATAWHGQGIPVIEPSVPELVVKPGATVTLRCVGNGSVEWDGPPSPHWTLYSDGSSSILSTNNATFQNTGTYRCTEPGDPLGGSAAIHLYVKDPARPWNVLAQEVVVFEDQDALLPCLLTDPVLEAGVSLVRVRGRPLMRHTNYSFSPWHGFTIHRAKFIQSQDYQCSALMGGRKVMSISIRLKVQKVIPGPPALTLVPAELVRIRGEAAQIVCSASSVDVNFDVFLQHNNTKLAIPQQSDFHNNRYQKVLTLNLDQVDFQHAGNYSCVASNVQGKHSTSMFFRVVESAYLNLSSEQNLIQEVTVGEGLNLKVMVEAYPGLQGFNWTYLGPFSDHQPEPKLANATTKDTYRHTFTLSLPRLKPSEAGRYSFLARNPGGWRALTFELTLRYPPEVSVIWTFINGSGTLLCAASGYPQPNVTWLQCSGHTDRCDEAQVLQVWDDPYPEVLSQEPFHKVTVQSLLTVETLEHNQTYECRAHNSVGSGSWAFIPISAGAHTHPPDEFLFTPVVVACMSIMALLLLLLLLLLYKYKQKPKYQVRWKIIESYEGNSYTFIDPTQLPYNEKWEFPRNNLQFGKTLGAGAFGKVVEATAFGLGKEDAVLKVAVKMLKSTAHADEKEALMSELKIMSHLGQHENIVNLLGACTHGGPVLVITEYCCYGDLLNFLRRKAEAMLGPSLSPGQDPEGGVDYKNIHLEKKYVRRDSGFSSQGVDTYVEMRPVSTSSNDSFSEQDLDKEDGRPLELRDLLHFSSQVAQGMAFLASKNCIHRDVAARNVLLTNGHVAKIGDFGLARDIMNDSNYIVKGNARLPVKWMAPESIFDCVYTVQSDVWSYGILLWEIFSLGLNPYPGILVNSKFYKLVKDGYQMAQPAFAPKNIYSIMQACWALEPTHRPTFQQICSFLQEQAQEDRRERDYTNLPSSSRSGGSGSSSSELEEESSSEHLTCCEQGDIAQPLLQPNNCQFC", "assay": "Inhibition of recombinant human FMS Y969C mutant (538 to end residues) at 10 uM using EEEEYEEEEEEYYIIEEEEEEYEEEEEEYYEEEEEEKKKK as substrate measured after 40 mins in presence of [gamma33P]ATP by scintillation counting method"}, "[11]": {"molecular_target": "Tyrosine-protein kinase JAK3 (Homo sapiens) (UniProt P52333)", "sequence (P52333 whole entry)": "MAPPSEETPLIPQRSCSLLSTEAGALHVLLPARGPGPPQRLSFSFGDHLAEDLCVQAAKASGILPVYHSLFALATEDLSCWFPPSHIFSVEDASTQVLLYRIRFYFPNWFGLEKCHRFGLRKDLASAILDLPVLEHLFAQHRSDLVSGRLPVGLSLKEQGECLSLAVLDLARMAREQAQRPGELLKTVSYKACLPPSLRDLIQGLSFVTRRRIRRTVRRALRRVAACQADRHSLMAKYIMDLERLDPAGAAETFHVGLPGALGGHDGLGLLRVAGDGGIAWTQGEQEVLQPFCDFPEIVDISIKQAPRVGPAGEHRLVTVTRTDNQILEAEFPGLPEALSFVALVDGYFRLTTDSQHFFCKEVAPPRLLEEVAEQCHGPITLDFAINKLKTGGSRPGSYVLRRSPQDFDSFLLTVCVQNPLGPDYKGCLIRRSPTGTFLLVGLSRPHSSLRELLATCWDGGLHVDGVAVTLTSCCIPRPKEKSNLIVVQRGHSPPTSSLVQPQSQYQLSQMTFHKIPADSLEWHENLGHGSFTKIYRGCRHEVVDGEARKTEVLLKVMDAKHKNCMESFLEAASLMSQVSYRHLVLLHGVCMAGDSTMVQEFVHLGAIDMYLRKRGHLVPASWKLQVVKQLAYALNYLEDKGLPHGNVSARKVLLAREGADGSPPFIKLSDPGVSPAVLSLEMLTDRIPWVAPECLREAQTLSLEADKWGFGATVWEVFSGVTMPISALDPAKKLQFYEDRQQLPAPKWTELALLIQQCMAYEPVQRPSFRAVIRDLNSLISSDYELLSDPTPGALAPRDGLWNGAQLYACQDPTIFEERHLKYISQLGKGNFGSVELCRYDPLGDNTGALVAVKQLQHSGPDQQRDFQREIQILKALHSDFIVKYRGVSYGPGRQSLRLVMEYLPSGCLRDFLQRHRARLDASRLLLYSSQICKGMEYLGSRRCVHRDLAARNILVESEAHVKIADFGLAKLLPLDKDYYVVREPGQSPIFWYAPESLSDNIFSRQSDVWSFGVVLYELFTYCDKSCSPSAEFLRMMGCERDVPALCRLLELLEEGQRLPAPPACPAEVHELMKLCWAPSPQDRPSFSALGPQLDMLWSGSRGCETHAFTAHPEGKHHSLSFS", "assay": "Inhibition of recombinant human JAK3 (781 to end residues) at 10 uM using GGEEEEYFELVKKKK as substrate measured after 40 mins in presence of [gamma33P]ATP by scintillation counting method"}, "[12]": {"molecular_target": "Mitogen-activated protein kinase 1 (Mus musculus) (UniProt P63085)", "assay": "Inhibition of mouse MAPK2 at 10 uM"}, "[13]": {"molecular_target": "Mitogen-activated protein kinase 1 (Homo sapiens) (UniProt P28482)", "assay": "Inhibition of human MAPK2 at 10 uM", "outline": "(§2)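 Kinase panel of 422 kinases screened by Eurofins KinaseProfiler at a single test-compound concentration of 10 µM.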"}, "[14]": {"molecular_target": "Dual specificity mitogen-activated protein kinase kinase 2 (Homo sapiens) (UniProt P36507)", "assay": "Inhibition of recombinant full-length human MEK2 at 10 uM using MBP as substrate measured after 40 mins in presence of [gamma33P]ATP by scintillation counting method"}, "[15]": {"molecular_target": "Serine/threonine-protein kinase Nek6 (Homo sapiens) (UniProt Q9HC98)", "sequence (Q9HC98 whole entry)": "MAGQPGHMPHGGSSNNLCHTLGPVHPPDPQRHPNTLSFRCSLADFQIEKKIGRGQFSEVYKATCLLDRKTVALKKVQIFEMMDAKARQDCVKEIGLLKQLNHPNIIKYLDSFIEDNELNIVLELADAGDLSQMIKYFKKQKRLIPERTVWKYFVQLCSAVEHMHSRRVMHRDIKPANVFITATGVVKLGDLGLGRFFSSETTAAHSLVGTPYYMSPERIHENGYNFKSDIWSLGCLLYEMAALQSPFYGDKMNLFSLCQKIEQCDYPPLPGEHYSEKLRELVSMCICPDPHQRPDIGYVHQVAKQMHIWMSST", "assay": "Inhibition of recombinant human NEK6 (2 to end residues) at 10 uM using FLAKSFGSPNRAYKK as substrate measured after 40 mins in presence of [gamma33P]ATP by scintillation counting method"}, "[16]": {"molecular_target": "Serine/threonine-protein kinase NLK (Homo sapiens) (UniProt Q9UBE8)", "assay": "Inhibition of recombinant human NLK (121 to end residues) at 10 uM using myelin basic protein as substrate measured after 40 mins in presence of [gamma33P]ATP by scintillation counting method"}, "[17]": {"molecular_target": "Protein-tyrosine kinase 2-beta (Homo sapiens) (UniProt Q14289)", "assay": "Inhibition of recombinant full-length human Pyk2 at 10 uM using poly(Glu, Tyr) 4:1 as substrate measured after 40 mins in presence of [gamma33P]ATP by scintillation counting method"}, "[18]": {"molecular_target": "Ribosomal protein S6 kinase alpha-1 (Homo sapiens) (UniProt Q15418)", "assay": "Inhibition of recombinant full-length human Rsk1 at 10 uM using KKKNRTLSVA as substrate measured after 40 mins in presence of [gamma33P]ATP by scintillation counting method"}, "[19]": {"system": "SNF-related serine/threonine-protein kinase (Homo sapiens), Q9NRH2 [UNDEFINED MUTATION]", "assay": "Inhibition of human SNRK E97G/P116A mutant (65 to 409 residues) using KKLRRTLSFAEPG as substrate measured after 40 mins in presence of [gamma33P]ATP by scintillation counting method", "outline": "as §2"}, "[20]": {"molecular_target": "Serine/threonine-protein kinase 25 (Homo sapiens) (UniProt O00506)", "sequence (O00506 whole entry, looked up, the tested form may be a part)": "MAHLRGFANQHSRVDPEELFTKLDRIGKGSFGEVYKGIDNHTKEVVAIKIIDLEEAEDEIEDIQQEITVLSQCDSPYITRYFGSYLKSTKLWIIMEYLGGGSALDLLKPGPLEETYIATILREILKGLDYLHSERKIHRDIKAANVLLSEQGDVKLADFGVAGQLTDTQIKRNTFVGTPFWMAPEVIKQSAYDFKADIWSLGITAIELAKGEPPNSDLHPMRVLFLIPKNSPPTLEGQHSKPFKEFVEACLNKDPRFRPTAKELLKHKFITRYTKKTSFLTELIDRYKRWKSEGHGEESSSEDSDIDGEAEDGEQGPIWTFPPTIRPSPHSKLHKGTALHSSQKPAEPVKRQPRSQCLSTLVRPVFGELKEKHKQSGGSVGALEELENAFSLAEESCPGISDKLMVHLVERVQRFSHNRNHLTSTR", "assay": "Inhibition of human STK25 (1 to 308 residues) using RLGRDKYKTLRQIRQ as substrate measured after 40 mins in presence of [gamma33P]ATP by scintillation counting method", "outline": "as §2"}, "[21]": {"molecular_target": "BDNF/NT-3 growth factors receptor (Homo sapiens) (UniProt Q16620)", "assay": "Inhibition of human TrkB (455 to end residues) using poly(Glu, Tyr) 4:1 as substrate measured after 40 mins in presence of [gamma33P]ATP by scintillation counting method"}, "[22]": {"molecular_target": "Serine/threonine-protein kinase ULK3 (Homo sapiens) (UniProt Q6PHR2)", "sequence (Q6PHR2 whole entry)": "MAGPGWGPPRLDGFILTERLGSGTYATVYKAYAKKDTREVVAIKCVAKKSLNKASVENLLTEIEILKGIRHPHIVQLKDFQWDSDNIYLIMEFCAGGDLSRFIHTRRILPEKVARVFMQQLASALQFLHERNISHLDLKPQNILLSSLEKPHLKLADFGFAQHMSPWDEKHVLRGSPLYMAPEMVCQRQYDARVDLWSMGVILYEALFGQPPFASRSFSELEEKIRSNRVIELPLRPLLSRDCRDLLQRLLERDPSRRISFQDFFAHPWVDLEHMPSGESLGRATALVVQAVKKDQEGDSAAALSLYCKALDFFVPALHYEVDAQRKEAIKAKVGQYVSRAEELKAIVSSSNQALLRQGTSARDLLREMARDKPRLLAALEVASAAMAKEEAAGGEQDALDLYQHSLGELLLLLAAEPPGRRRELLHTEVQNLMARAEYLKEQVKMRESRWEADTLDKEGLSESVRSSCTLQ", "assay": "Inhibition of recombinant full-length human ULK3 at 10 uM using casein as substrate measured after 40 mins in presence of [gamma33P]ATP by scintillation counting method"}, "[23]": {"molecular_target": "Serine/threonine-protein kinase WNK1 (Homo sapiens) (UniProt Q9H4A3)", "assay": "Inhibition of human WNK1 (1 to 491 residues) using myelin basic protein as substrate measured after 120 mins in presence of [gamma33P]ATP by scintillation counting method"}, "Homo sapiens": {"species_on_record": "Homo sapiens", "assay": "Inhibition of recombinant full-length human PI3K p120gamma R459Q mutant at 10 uM using phosphatidylinositol-4, 5-bisphosphate as substrate measured after 40 mins by fluorescence assay"}}, "note": "Calls of active or inactive are those of the source. The rule behind the calls is not given here."}
{"smiles": "CN1C[C@H](Nc2nc3cc[nH]c3c(=O)n2C)C[C@H](c2ccc3c(c2)OCCO3)C1", "values": [{"measurement": "Activity", "setting": "[1]", "value": "inactive"}, {"measurement": "Activity", "setting": "[2]", "value": "inactive"}, {"measurement": "Activity", "setting": "[3]", "value": "Active"}, {"measurement": "Activity", "setting": "[4]", "value": "inactive"}, {"measurement": "Activity", "setting": "[5]", "value": "inactive"}, {"measurement": "inhibition", "setting": "[6]", "value": "inactive"}, {"measurement": "inhibition", "setting": "[7]", "value": "inactive"}, {"measurement": "inhibition", "setting": "[8]", "value": "inactive"}, {"measurement": "inhibition", "setting": "[9]", "value": "inactive"}, {"measurement": "inhibition", "setting": "[10]", "value": "inactive"}, {"measurement": "inhibition", "setting": "[11]", "value": "inactive"}, {"measurement": "inhibition", "setting": "[12]", "value": "inactive"}, {"measurement": "inhibition", "setting": "[13]", "value": "inactive"}, {"measurement": "inhibition", "setting": "[14]", "value": "inactive"}, {"measurement": "inhibition", "setting": "[15]", "value": "inactive"}, {"measurement": "inhibition", "setting": "[16]", "value": "inactive"}, {"measurement": "inhibition", "setting": "[17]", "value": "inactive"}, {"measurement": "inhibition", "setting": "[18]", "value": "inactive"}, {"measurement": "inhibition", "setting": "[19]", "value": "inactive"}, {"measurement": "inhibition", "setting": "[20]", "value": "inactive"}, {"measurement": "inhibition", "setting": "[21]", "value": "inactive"}, {"measurement": "inhibition", "setting": "[22]", "value": "inactive"}, {"measurement": "inhibition", "setting": "[23]", "value": "inactive"}, {"measurement": "inhibition", "setting": "Homo sapiens", "value": "inactive"}]}
